Data set [1] can be described thus: Plasma concentration in Dunkin-Hartley guinea pig LPS-induced hyperalgesia pain model at 10 mg/kg, po administered 2 hrs prior to LPS challenge measured 7 hrs post dose. Format: ADME, organism-based, Cavia porcellus. The method, boiled down:
(§1)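 Guinea pigs dosed orally at 10, 30 or 100 mg/kg 2 h before intraplantar LPS in the right hind paw; thermal hyperalgesia scored. Plasma (ng/mL) and brain (ng/g) levels taken 7 h post dose; brain/plasma ratio computed. Means of 6–9 animals per group, single experiment.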

The subject of data set [2] is Cavia porcellus. Nature of the data set: Analgesic activity in Dunkin-Hartley guinea pig MIA-induced osteoarthritic pain model assessed as reversal of incapacitance administered orally on day 3 measured 6 to 7 hrs post dose. The class given is functional. The method, boiled down:
(§2)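 Day 0: monoiodoacetate injected into the right shoulder joint of guinea pigs; saline-injected animals as comparison. Day 3: compound given orally at 100, 250 or 500 mg/kg, and weight-bearing incapacitance on the injected forelimb measured. Plasma sampled at the PD time point, n = 6–8 per group, single experiment.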

Data set [3] in a line: Drug uptake in brain of Dunkin-Hartley guinea pig LPS-induced hyperalgesia pain model at 30 mg/kg, po administered 2 hrs prior to LPS challenge measured 7 hrs post dose. Format: ADME, organism-based, Cavia porcellus. As to conditions: read-out: Drug uptake. The method, boiled down:
(§3)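 Guinea pigs received compound orally, once daily, at 10, 30 or 100 mg/kg, 2 h before LPS was injected into the plantar surface of the right paw. Saline-injected animals served as the comparison for thermal hyperalgesia. Plasma and brain drug levels taken 7 h after dosing, mean of n = 6–9 per group, from a single experiment.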

Data set [4] is described as follows: Drug uptake in brain of Dunkin-Hartley guinea pig LPS-induced hyperalgesia pain model at 10 mg/kg, po administered 2 hrs prior to LPS challenge measured 7 hrs post dose. Format: ADME, organism-based, Cavia porcellus. As to conditions: read-out: Drug uptake. The method, boiled down: as §3
Data set [5] in a line: Plasma concentration in Dunkin-Hartley guinea pig MIA-induced osteoarthritic pain model at 100 mg/kg, po measured 2 hrs post dose. The class given is ADME, organism-based, Cavia porcellus. The method, boiled down:
(§4)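 Intra-articular MIA into the right shoulder joint on day 0; oral dosing at 100, 250 or 500 mg/kg on day 3, incapacitance (forelimb weight bearing) measured. Plasma concentration sampled 2 h post dose. Means of 6–8 animals per group, single experiment.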

The nature of data set [6]: Plasma concentration in Dunkin-Hartley guinea pig MIA-induced osteoarthritic pain model at 500 mg/kg, po measured 2 hrs post dose. Format: ADME, organism-based, Cavia porcellus. The method, boiled down: as §4
The nature of data set [7]: Ratio of drug uptake in brain to plasma of Dunkin-Hartley guinea pig LPS-induced hyperalgesia pain model at 10 mg/kg, po administered 2 hrs prior to LPS challenge measured 7 hrs post dose. As to conditions: brain and plasma, read-out: BPR. The class given is ADME, organism-based, Cavia porcellus. The method, boiled down:
as §1

Data set [8] in a line: Plasma concentration in Dunkin-Hartley guinea pig MIA-induced osteoarthritic pain model at 250 mg/kg, po measured 2 hrs post dose. Format: ADME, organism-based, Cavia porcellus. The method, boiled down: as §4
The nature of data set [9]: Ratio of plasma concentration in Dunkin-Hartley guinea pig MIA-induced osteoarthritic pain model to IC50 for mPGES1 in guinea pig whole blood. The class given is ADME. As to conditions: in vivo.
In data set [10] the test system is Cavia porcellus. As to the kind of experiment: Analgesic activity in Dunkin-Hartley guinea pig MIA-induced osteoarthritic pain model assessed as reversal of incapacitance at 100 mg/kg, po administered on day 3 measured 6 to 7 hrs post dose relative to control. Format: functional. In short, it runs like this:
as §2

A short description of data set [11]: Ratio of plasma concentration in Dunkin-Hartley guinea pig LPS-induced hyperalgesia pain model to IC50 for mPGES1 in guinea pig whole blood. The class given is ADME. The following applies: in vivo.
Data set [12] in a line: Plasma concentration in Dunkin-Hartley guinea pig LPS-induced hyperalgesia pain model at 30 mg/kg, po administered 2 hrs prior to LPS challenge measured 7 hrs post dose. Format: ADME, organism-based, Cavia porcellus. The method, boiled down:
as §1

Data set [13] in a line: Ratio of plasma concentration in Dunkin-Hartley guinea pig MIA-induced osteoarthritic pain model to IC50 for mPGES1 in human whole blood. Format: ADME. As to conditions: in vivo.
For data set [14], the system named is Canis familiaris. As to the kind of experiment: Toxicity in Beagle dog assessed as emesis at 10 mg/kg, po. Format: organism-based, Canis lupus familiaris. As to conditions: in vivo.
For data set [15], the system named is Cavia porcellus. As to the kind of experiment: Analgesic activity in Dunkin-Hartley guinea pig hyperalgesia pain model assessed as inhibition of LPS-induced hyperalgesia at 30 mg/kg, po administered 2 hrs prior to LPS challenge measured after 4.5 hrs relative to control. Format: functional. In short, it runs like this:
as §3

The test system of data set [16] is Cavia porcellus. Nature of the data set: Analgesic activity in Dunkin-Hartley guinea pig MIA-induced osteoarthritic pain model assessed as reversal of incapacitance at 500 mg/kg, po administered on day 3 measured at 6 to 7 hrs relative to control. Format: functional. In short, it runs like this: as §2
Data set [17] can be described thus: Plasma concentration in Dunkin-Hartley guinea pig LPS-induced hyperalgesia pain model at 100 mg/kg, po administered 2 hrs prior to LPS challenge measured 7 hrs post dose. The class given is ADME, organism-based, Cavia porcellus. In short, it runs like this:
as §1

Data set [18] has as its system Canis familiaris. Nature of the data set: AUC (0 to 24 hrs) in Beagle dog at 10 mg/kg, po. On the set-up: dose 10 mg/kg, time < 24 hr, route oral. The class given is ADME, organism-based, Canis lupus familiaris. As to conditions: in vivo, 24 h. The method, boiled down: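 Single oral dose of 10 mg/kg. Cmax and AUC0-24 taken from the oral arm. Rat: male Sprague-Dawley, dosed in 0.5% methylcellulose suspension, mean ± SD (n = 3). Guinea pig: 20% NMP + 0.5% MC suspension, mean ± SD (n = 3). Dog and cynomolgus monkey: 2.5 μL/mL Tween 80 + 0.5 (w/v) MC suspension.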

In general, ED50 refers to the dose at which the effect has come halfway, by size or by number of responders. In general, inhibition in vivo refers to the share of the control response that was lost under treatment. On to `CC1(C)Cc2c(c(C(=O)Nc3ccc(F)c(C(F)(F)F)c3)cc3nc(Nc4c(F)cccc4Cl)[nH]c23)O1`, for which the concentration at 7 h in data set [1] amounted to 0.094 µg/mL; in [3] it was 87 ng/g; in [4], 96 ng/g; in data set [12] it was 0.145 µg/mL; in data set [17], 1.08 µM. Also, the Activity result is “Dose-dependent effect” in the data set with Cavia porcellus [2], 48% in the data set on Cavia porcellus [10], “Non-Toxic” with Canis familiaris [14] and 83% in the data set on Cavia porcellus [16]. The 50% effective dose (ED50) in the data set on Cavia porcellus [2] (po) worked out at 106 mg/kg. Besides, the concentration at 2 h turned out to be 0.678 µg/mL in [5], 3.54 µM in [6] and 1.51 µg/mL in [8]. In data set [7], the Kp at 7 h stood at 1.02. Also, the Ratio was found to be 7 in [9], 2 in data set [11] and 17 in data set [13]. Further, the inhibition in vivo at 30 mg/kg in the data set on Cavia porcellus [15] turned out to be 44%.
One may read the AUC as the area under the concentration-time curve, a measure of exposure. Read a low AUC as low exposure. In turn, `CC1(C)Cc2c(c(C(=O)Nc3ccc(C(F)(F)F)cn3)cc3nc(Nc4c(Cl)cccc4Cl)[nH]c23)O1` registered an exposure (AUC) in the data set on Canis familiaris [18] of 4.432 µg·h/mL.

The values are drawn from ChEMBL document CHEMBL4219124, “Alleviating CYP and hERG liabilities by structure optimization of dihydrofuran-fused tricyclic benzo[d]imidazole series - Potent, selective and orally efficacious microsomal prostaglandin E synthase-1 (mPGES-1) inhibitors: Part-2” (Bioorg Med Chem Lett, 2018).
